Results collected from several papers.
Compare with care: the assays were run in different laboratories.
Adora2a: Adenosine receptor A2a (Adora2a, Rattus norvegicus, UniProt P30543)
AGTR2: Type-2 angiotensin II receptor (AGTR2, Homo sapiens, UniProt P50052)
DRD1: D(1A) dopamine receptor (DRD1, Homo sapiens, UniProt P21728)

COc1ccc(-c2c(C#N)c(N)nc3sc(C(N)=O)c(N)c23)cc1 — Ki (Adora2a; ligand displacement; radioligand; cell membranes): 0.561 µM
CCC(C)[C@H](NC(=O)c1ccc(C)c(C(=O)N(Cc2ccccc2)Cc2ccccc2)c1)C(=O)O (stereo in doubt) — Ki (AGTR2; ligand displacement in cells; radioligand): 2.5 µM
CCCCn1c(=O)c2[nH]c(C34CC5CC(CC3C5)C4)nc2n(CCCO)c1=O — Ki (Adora2a; ligand displacement; radioligand; cell membranes): 0.371 µM
COc1ccc(-c2c(C#N)c(N)nc(SCC(N)=O)c2C#N)cc1 — Ki (Adora2a; ligand displacement; radioligand; cell membranes): 1.47 µM
COc1ccccc1N1CCN(CCCCN2CCc3ccccc3C2=O)CC1 — Ki (DRD1; cell-free assay; radioligand): 1.62 µM
CCC(C)[C@H](NC(=O)c1ccc(C)c(C(=O)N(C)Cc2ccccc2)c1)C(=O)O (stereo in doubt) — Ki (AGTR2; ligand displacement in cells; radioligand): 7.6 µM
Cc1nc2cc(OCCCCN3CCN(c4cccc(Cl)c4Cl)CC3)ccc2s1 — Ki (Sodium-dependent serotonin transporter (SLC6A4, Homo sapiens, UniProt P31645); ligand displacement; radioligand): 0.34 µM
CCN1CCCn2c1nc1c2c(=O)n(C)c(=O)n1C — Ki (Adora2a; ligand displacement; radioligand; cell membranes): 2.65 µM
Fc1ccc(C2=Nn3c(nnc3-c3cccc(Br)c3)SC2)cc1 — Ki (Urease (Canavalia ensiformis, UniProt P07374); enzyme activity; inhibitor): 3.62 µM
CC1Cc2ccccc2N1C(=O)NCCCCN(C)[C@@H]1Cc2cccc3[nH]c(=O)n(c23)C1 (mixture of isomers) — Ki (DRD1; ligand displacement; radioligand): > 10 µM
CC(C)CC(C)N1CCCn2c1nc1c2c(=O)n(C)c(=O)n1C (stereo not shown) — Ki (Adora2a; ligand displacement; radioligand; cell membranes): 5.37 µM
CCC(C)[C@H](NC(=O)c1cccc(C(=O)N(CC)Cc2ccccc2)c1)C(=O)O (stereo in doubt) — Ki (AGTR2; ligand displacement in cells; radioligand): 11 µM
CC(C)CCCC(C)N1CCCn2c1nc1c2c(=O)n(C)c(=O)n1C (stereo not shown) — Ki (Adora2a; ligand displacement; radioligand; cell membranes): 2.03 µM
CCCC[C@H](NC(=O)[C@H](C)c1c(C)[nH]c2ccc(O)cc12)c1ncc(-c2cc3ccccc3nc2OC)[nH]1 — Ki (Prostaglandin E2 receptor EP1 subtype (PTGER1, Homo sapiens, UniProt P34995); cell-free assay): 2.25 µM
C#CCN1CCCn2c1nc1c2c(=O)n(C)c(=O)n1C — Ki (Adora2a; ligand displacement; radioligand; cell membranes): 7.4 µM
CCc1ccc(C(=O)N[C@H](C(=O)O)C(C)CC)cc1C(=O)N(Cc1ccccc1)Cc1ccccc1 (stereo in doubt) — Ki (AGTR2; ligand displacement in cells; radioligand): 4.4 µM
COc1ccc(-c2c(C#N)c(N)nc(SCc3cccc(C)n3)c2C#N)cc1 — Ki (Adora2a; ligand displacement; radioligand; cell membranes): 0.048 µM
CCC(C)[C@H](NC(=O)c1ccc(C)c(C(=O)N(CC)CC)c1)C(=O)O (stereo in doubt) — Ki (AGTR2; ligand displacement in cells; radioligand): 2.4 µM
COc1cccc(-c2c(C#N)c(N)nc(SCC(N)=O)c2C#N)c1 — Ki (Adora2a; ligand displacement; radioligand; cell membranes): 1.2 µM
CC(C)CN1CCCn2c1nc1c2c(=O)n(C)c(=O)n1C — Ki (Adora2a; ligand displacement; radioligand; cell membranes): 0.87 µM
COc1cccc(-c2c(C#N)c(N)nc(SCc3cccc(C)n3)c2C#N)c1 — Ki (Adora2a; ligand displacement; radioligand; cell membranes): 0.0483 µM
CCC(C)[C@H](NC(=O)c1cccc(C(=O)N(C)Cc2ccccc2)c1)C(=O)O (stereo in doubt) — Ki (AGTR2; ligand displacement in cells; radioligand): 9 µM
CCCCCCN1CCCn2c1nc1c2c(=O)n(C)c(=O)n1C — Ki (Adora2a; ligand displacement; radioligand; cell membranes): 0.82 µM
CCc1ccc(C(=O)N[C@H](C(=O)O)C(C)CC)cc1C(=O)N(CC)Cc1ccccc1 (stereo in doubt) — Ki (AGTR2; ligand displacement in cells; radioligand): 8.3 µM
CCCCN1CCCn2c1nc1c2c(=O)n(CCC)c(=O)n1CCC — Ki (Adora2a; ligand displacement; radioligand; cell membranes): 0.3 µM
